Reference: ChEMBL document CHEMBL2401700, “Discovery of TD-8954, a clinical stage 5-HT(4) receptor agonist with gastrointestinal prokinetic properties” (Bioorg Med Chem Lett, 2013)
Each block holds one compound with its values, some of them ahead of it. The source made the active and inactive calls. The rule behind the calls is not given here.

How the values were obtained:
[1] = molecular target: T1, 5-hydroxytryptamine receptor 4 (Homo sapiens, UniProt Q13639); test: Agonist activity at human recombinant 5HT4 receptor assessed as cAMP accumulation relative to 5-HT; type: functional
Summary of the method: (§1)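 cAMP accumulation in cells expressing human recombinant 5-HT4 receptor, reported as pEC50 with intrinsic activity as % of the maximum response achieved by 5-HT.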

[2] = molecular target: T2, 5-hydroxytryptamine receptor 3A (Homo sapiens, UniProt P46098); test: Binding affinity to human recombinant 5HT3 receptor
T2 sequence (P46098 whole entry): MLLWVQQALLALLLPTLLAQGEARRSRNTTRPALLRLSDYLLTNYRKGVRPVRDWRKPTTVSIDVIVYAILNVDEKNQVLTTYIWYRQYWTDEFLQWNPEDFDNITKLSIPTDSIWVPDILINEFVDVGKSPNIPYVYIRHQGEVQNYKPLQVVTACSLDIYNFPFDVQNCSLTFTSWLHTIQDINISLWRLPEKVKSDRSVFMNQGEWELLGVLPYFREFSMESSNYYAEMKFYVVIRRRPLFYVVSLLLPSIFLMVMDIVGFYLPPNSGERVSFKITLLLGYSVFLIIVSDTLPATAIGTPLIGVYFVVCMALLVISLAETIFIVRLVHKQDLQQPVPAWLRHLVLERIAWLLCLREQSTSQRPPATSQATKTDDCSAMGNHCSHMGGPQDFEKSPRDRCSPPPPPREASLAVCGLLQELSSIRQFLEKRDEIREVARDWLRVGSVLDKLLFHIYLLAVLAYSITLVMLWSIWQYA

[3] = molecular target: T1, 5-hydroxytryptamine receptor 4; test: Agonist activity at human recombinant 5HT4 receptor assessed as cAMP accumulation; type: functional; summary of the method: as §1
[4] = Permeability across human Caco2 cells; type: ADME, cell-based; details: Caco-2, read-out: Kp
[5] = Half life in rat liver micrososmes; type: ADME, Microsome; details: liver microsomes
[6] = molecular target: T1, 5-hydroxytryptamine receptor 4; test: Binding affinity to human recombinant 5HT4 receptor
[7] = molecular target: T3, 5-hydroxytryptamine receptor 7 (Homo sapiens, UniProt P34969); test: Binding affinity to human serotonin 5-HT7 receptor
[8] = tested on: Rattus norvegicus; test: Agonist activity at 5HT4 receptor in ID dosed rat assessed as dose required to cause esophageal relaxation of 0.1 mm; type: functional
Summary of the method: (§2)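 Anesthetized rats dosed intraduodenally over about 0.01–10 mg/kg. Esophageal relaxation was tracked by digital sonomicrometry as the change in inter-crystal distance (mm), n = 4–6. An ED50 was derived from the dose–response, and the dose giving a 0.1 mm relaxation response was calculated.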

[9] = molecular target: T4, 5-hydroxytryptamine receptor 1A (Homo sapiens, UniProt P08908); test: Binding affinity to human serotonin 5-HT1A receptor
T4 sequence (P08908 whole entry): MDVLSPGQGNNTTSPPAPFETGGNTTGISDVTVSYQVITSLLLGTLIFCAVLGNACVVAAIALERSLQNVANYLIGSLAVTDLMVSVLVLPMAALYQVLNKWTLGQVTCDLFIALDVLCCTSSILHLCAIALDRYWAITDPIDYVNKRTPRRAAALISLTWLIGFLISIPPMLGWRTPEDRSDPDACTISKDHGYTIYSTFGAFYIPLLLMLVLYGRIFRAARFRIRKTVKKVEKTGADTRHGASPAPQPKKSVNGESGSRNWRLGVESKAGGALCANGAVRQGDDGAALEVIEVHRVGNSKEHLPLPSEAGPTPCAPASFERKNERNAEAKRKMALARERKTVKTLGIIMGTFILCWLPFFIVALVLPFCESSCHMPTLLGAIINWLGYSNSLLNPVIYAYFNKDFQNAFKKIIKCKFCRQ

[10] = molecular target: T2, 5-hydroxytryptamine receptor 3A; test: Binding affinity to serotonin 5-HT3 receptor (unknown origin)
[11] = molecular target: T5, 5-hydroxytryptamine receptor 2C (Homo sapiens, UniProt P28335); test: Binding affinity to serotonin 5-HT2C receptor (unknown origin)
T5 sequence (P28335 whole entry): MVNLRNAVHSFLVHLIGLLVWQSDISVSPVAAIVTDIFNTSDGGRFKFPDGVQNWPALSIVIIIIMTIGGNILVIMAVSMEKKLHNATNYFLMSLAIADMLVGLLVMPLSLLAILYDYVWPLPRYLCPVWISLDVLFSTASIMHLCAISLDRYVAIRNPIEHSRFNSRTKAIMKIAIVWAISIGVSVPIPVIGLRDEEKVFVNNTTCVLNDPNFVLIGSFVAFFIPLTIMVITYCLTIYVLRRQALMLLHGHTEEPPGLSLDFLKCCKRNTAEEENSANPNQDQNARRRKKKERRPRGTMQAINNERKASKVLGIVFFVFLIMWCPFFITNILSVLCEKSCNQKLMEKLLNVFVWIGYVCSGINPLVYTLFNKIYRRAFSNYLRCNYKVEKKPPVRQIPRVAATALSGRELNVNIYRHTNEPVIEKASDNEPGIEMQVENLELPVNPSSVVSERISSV

[12] = molecular target: T6, 5-hydroxytryptamine receptor 1D (Homo sapiens, UniProt P28221); test: Binding affinity to serotonin 5-HT1D receptor (unknown origin)
[13] = molecular target: T7, 5-hydroxytryptamine receptor 2A (Homo sapiens, UniProt P28223); test: Binding affinity to serotonin 5-HT2A receptor (unknown origin)
[14] = molecular target: T8, 5-hydroxytryptamine receptor 2B (Homo sapiens, UniProt P41595); test: Binding affinity to serotonin 5-HT2B receptor (unknown origin)
[15] = Cardiotoxicity in dog coronary artery assessed as coronary artery constriction; type: toxicity, tissue-based, Canis lupus familiaris
[16] = molecular target: T3, 5-hydroxytryptamine receptor 7; test: Binding affinity to serotonin 5-HT7 receptor (unknown origin)
[17] = molecular target: hERG (KCNH2) (Homo sapiens, UniProt Q12809); test: Inhibition of human ERG channel at 3 uM
[18] = molecular target: T9, 5-hydroxytryptamine receptor 1A (Homo sapiens) (UniProt P08908); test: Inhibition of serotonin 5-HT1A receptor (unknown origin) at 1 uM
T9 sequence (whole entry): T4 sequence (P08908 whole entry)

[19] = molecular target: T10, 5-hydroxytryptamine receptor 3A (Homo sapiens) (UniProt P46098); test: Inhibition of serotonin 5-HT3A receptor (unknown origin) at 1 uM
T10 sequence (whole entry): T2 sequence (P46098 whole entry)

[20] = Half life in Sprague-Dawley rat at 5 mg/kg, po; type: ADME, organism-based; set-up: dose 5 mg/kg, route oral; details: in vivo
[21] = Cardiotoxicity in pig coronary artery assessed as coronary artery constriction; type: toxicity, tissue-based, Sus scrofa
[22] = Cmax in beagle dog at 2 mg/kg, po; type: ADME, organism-based, Canis lupus familiaris; set-up: dose 2 mg/kg, route oral; details: in vivo
[23] = AUC (0 to t) in beagle dog at 2 mg/kg, po; type: ADME, organism-based, Canis lupus familiaris; set-up: dose 2 mg/kg, route oral; details: plasma
[24] = tested on: Cavia porcellus; test: Prokinetic activity at guinea pig colonic transit model assessed as reduction in time taken for excretion of first pellet at 0.03 mg/kg, sc by carmine red dye-based assay relative to vehicle-treated control; type: functional; set-up: scale not given: the % may be the effect or the level left; details: route subcutaneous
Summary of the method: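 Conscious guinea pigs given sc doses of 0.03, 0.3 or 3 mg/kg or vehicle (2 mL/kg), n = 9–22 per group. Colonic transit was measured as time to excretion of the first fecal pellet containing carmine red dye marker. Compared with vehicle by ANOVA with Dunnett's post-hoc test, p < 0.05.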

[25] = Elimination half life in healthy human; type: ADME, organism-based; details: in vivo, read-out: beta t1/2 (converted)
[26] = molecular target: T7, 5-hydroxytryptamine receptor 2A; test: Inhibition of serotonin 5-HT2A receptor (unknown origin) at 1 uM
[27] = Oral bioavailability in Sprague-Dawley rat at 5 mg/kg; type: ADME, organism-based; details: in vivo
[28] = tested on: Rattus norvegicus; test: Induction of 5-HT4 receptor-mediated esophageal relaxation in ID dosed rat; type: functional; summary of the method: as §2
[29] = molecular target: 5-hydroxytryptamine receptor 6 (Homo sapiens) (UniProt P50406); test: Inhibition of serotonin 5-HT6 receptor (unknown origin) at 1 uM
[30] = molecular target: 5-hydroxytryptamine receptor 5A (Homo sapiens) (UniProt P47898); test: Inhibition of serotonin 5-HT5A receptor (unknown origin) at 1 uM
[31] = Cmax in Sprague-Dawley rat at 5 mg/kg, po; type: ADME, organism-based; set-up: dose 5 mg/kg, route oral; details: in vivo
[32] = molecular target: 5-hydroxytryptamine receptor 4 (Cavia porcellus) (UniProt O70528)
[33] = molecular target: T3, 5-hydroxytryptamine receptor 7; test: Inhibition of serotonin 5-HT7 receptor (unknown origin) at 1 uM
[34] = molecular target: T6, 5-hydroxytryptamine receptor 1D; test: Inhibition of serotonin 5-HT1D receptor (unknown origin) at 1 uM
[35] = molecular target: T8, 5-hydroxytryptamine receptor 2B; test: Inhibition of serotonin 5-HT2B receptor (unknown origin) at 1 uM
[36] = molecular target: T11, 5-hydroxytryptamine receptor 2C (Homo sapiens) (UniProt P28335); test: Inhibition of serotonin 5-HT2C receptor (unknown origin) at 1 uM
T11 sequence (whole entry): T5 sequence (P28335 whole entry)

[37] = Cardiotoxicity in human coronary artery assessed as coronary artery constriction; type: toxicity, tissue-based
[38] = molecular target: 5-hydroxytryptamine receptor 1B (Homo sapiens) (UniProt P28222); test: Inhibition of serotonin 5-HT1B receptor (unknown origin) at 1 uM
[39] = AUC (0 to t) in Sprague-Dawley rat at 5 mg/kg, po; type: ADME, organism-based; set-up: dose 5 mg/kg, route oral; details: plasma
[40] = species: Homo sapiens; test: Increase in bowel movements in healthy human at 0.1 to 20 mg after 24 hrs relative to placebo
[41] = Half life in beagle dog at 2 mg/kg, po; type: ADME, organism-based, Canis lupus familiaris; set-up: dose 2 mg/kg, route oral; details: in vivo
[42] = Oral bioavailability in beagle dog at 2 mg/kg; type: ADME, organism-based, Canis lupus familiaris; details: in vivo

Sequence of hERG (KCNH2) (Q12809 whole entry): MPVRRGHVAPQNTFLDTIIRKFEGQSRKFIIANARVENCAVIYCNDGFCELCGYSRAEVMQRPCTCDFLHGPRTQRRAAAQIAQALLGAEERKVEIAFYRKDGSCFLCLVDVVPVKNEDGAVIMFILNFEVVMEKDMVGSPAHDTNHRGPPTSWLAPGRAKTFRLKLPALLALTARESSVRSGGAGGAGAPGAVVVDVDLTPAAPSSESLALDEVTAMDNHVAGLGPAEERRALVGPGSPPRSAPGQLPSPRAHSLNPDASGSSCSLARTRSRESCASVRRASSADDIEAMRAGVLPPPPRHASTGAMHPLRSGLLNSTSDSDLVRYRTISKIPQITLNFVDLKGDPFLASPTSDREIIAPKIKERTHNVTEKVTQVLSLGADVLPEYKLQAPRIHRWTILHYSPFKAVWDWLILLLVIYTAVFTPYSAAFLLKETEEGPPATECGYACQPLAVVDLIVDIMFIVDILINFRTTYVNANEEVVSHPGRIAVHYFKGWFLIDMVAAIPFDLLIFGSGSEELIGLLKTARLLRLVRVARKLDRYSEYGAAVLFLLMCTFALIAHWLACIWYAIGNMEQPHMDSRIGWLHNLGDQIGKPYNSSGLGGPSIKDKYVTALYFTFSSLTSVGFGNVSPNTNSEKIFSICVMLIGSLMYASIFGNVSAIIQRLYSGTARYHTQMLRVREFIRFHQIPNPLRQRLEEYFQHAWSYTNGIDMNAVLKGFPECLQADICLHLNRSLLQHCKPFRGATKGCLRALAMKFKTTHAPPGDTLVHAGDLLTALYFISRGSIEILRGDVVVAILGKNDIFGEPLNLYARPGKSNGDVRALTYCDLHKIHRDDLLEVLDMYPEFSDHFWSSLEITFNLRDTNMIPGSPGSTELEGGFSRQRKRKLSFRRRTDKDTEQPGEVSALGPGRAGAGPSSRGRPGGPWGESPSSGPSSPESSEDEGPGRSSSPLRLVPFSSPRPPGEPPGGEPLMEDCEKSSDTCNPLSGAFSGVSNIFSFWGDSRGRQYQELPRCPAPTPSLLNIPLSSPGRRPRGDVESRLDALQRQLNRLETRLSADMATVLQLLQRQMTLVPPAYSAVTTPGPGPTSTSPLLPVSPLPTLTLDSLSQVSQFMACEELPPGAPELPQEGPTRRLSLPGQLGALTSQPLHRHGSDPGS
T1 sequence (Q13639 whole entry): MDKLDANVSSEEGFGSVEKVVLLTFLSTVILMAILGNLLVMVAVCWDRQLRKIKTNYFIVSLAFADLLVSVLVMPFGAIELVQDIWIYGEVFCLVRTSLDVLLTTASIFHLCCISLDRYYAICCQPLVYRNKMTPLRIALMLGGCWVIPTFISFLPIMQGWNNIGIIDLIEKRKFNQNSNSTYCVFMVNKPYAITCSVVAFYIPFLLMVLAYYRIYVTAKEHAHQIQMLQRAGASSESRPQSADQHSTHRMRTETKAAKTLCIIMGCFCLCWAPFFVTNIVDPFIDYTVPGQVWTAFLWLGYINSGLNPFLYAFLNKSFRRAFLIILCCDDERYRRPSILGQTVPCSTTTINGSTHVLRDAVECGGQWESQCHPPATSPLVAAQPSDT
T3 sequence (P34969 whole entry): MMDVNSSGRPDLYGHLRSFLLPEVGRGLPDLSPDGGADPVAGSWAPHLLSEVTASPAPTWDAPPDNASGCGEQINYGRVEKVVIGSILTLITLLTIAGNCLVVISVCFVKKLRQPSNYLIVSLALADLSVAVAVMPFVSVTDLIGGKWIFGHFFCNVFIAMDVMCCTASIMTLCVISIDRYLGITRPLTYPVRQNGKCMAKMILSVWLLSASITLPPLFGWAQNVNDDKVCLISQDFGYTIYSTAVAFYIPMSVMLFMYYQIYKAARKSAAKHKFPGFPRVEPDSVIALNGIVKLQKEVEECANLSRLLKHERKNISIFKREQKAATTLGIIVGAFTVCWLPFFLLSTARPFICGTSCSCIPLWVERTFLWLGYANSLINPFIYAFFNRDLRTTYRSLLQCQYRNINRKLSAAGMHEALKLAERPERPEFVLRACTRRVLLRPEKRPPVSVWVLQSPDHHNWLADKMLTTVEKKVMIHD
T6 sequence (P28221 whole entry): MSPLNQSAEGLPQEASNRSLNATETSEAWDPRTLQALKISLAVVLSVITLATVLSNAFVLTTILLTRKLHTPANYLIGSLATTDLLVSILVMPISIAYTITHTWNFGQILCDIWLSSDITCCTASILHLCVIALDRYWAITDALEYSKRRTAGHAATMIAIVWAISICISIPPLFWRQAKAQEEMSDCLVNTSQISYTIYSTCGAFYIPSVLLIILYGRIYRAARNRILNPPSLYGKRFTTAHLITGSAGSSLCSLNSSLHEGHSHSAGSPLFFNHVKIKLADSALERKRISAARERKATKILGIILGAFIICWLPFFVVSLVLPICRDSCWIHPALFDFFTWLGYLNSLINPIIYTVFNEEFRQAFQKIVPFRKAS
T8 sequence (P41595 whole entry): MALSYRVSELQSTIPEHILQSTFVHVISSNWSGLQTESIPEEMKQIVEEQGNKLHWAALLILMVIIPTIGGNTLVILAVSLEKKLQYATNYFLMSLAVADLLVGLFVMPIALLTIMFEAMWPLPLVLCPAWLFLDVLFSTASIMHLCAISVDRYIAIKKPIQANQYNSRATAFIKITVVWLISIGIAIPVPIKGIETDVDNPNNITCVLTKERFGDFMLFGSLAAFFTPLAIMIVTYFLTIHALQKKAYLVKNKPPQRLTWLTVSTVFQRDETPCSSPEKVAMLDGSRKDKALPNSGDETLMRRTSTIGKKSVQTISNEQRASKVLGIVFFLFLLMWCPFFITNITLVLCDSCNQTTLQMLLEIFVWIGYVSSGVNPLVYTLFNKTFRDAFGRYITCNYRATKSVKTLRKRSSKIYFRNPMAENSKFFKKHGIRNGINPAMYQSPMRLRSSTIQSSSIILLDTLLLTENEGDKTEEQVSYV
T7 sequence (P28223 whole entry): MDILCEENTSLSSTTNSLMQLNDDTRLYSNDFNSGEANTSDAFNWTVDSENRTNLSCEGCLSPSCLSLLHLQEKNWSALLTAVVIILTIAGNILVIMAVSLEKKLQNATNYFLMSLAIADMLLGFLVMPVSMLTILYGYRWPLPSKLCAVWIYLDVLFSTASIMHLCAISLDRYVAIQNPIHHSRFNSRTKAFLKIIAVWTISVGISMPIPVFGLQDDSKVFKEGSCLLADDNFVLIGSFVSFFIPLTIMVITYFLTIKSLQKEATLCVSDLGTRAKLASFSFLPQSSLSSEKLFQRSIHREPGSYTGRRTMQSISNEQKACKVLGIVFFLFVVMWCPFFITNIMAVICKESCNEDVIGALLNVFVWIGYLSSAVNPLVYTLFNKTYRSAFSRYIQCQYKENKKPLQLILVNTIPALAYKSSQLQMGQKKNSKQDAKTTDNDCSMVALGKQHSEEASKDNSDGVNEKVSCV
Sequence of 5-hydroxytryptamine receptor 5A (Homo sapiens) (P47898 whole entry): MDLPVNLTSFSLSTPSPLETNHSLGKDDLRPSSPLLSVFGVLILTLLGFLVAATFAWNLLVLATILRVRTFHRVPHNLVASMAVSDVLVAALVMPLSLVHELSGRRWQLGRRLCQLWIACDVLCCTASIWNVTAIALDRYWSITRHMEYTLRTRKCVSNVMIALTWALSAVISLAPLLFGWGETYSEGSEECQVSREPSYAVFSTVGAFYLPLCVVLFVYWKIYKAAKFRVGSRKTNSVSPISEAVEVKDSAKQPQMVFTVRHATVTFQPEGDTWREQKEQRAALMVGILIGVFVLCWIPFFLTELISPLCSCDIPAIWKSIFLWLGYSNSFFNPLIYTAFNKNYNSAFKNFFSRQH
Sequence of 5-hydroxytryptamine receptor 6 (Homo sapiens) (P50406 whole entry): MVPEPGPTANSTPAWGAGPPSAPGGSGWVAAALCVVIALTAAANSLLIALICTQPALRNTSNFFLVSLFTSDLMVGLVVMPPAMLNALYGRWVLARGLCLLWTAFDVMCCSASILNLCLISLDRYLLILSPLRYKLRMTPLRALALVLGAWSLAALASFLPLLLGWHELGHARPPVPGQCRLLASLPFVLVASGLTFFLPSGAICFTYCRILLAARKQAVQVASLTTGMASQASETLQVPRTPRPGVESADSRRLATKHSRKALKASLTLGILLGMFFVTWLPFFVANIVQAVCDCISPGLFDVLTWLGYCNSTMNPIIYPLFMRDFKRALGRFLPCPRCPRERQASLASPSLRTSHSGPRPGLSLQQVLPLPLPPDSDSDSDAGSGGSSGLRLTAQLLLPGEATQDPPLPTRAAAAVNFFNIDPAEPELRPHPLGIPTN
Sequence of 5-hydroxytryptamine receptor 1B (Homo sapiens) (P28222 whole entry): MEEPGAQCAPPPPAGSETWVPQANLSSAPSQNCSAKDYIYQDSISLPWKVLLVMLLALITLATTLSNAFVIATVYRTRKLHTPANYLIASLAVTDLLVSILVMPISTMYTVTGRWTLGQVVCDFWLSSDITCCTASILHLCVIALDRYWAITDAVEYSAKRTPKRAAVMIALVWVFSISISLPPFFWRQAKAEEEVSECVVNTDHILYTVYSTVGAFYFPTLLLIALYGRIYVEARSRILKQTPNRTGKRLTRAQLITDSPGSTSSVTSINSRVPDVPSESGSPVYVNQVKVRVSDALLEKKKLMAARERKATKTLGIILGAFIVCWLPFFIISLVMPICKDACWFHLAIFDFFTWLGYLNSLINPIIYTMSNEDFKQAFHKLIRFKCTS
Sequence of 5-hydroxytryptamine receptor 4 (Cavia porcellus) (O70528 whole entry): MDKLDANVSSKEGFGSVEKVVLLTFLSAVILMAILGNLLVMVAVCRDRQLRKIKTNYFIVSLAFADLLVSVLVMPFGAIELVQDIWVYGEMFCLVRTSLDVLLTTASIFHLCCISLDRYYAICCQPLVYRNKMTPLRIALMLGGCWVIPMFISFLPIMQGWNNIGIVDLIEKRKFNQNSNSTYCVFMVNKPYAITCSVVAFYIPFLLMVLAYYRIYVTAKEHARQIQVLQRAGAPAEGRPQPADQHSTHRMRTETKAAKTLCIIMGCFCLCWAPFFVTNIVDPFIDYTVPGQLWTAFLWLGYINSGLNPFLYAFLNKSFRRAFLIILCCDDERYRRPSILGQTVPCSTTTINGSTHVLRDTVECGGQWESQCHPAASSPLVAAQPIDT

Compound: COc1cc(N)c(Cl)cc1C(=O)NC1CCN(CCCOc2ccc(F)cc2)CC1OC (racemic) [CISAPRIDE]
Ki [7]: 1 µM
Intrinsic activity [1]: 71%
Ki [2]: 2 µM
Activity [8]: 2.66 mg/kg
Ki [9]: 0.794 µM
Ki [10]: 2 µM
half-life [5]: 0.783 h

Compound: CCCCCNC(=N)N/N=C/c1c[nH]c2ccc(OC)cc12 [TEGASEROD]
Ki [11]: < 0.1 µM
Ki [12]: < 0.1 µM
Ki [2]: 2.51 µM
Activity [8]: 2.43 mg/kg
half-life [5]: > 1.5 h
Ki [13]: < 0.1 µM
Ki [14]: < 0.002 µM
Activity [15]: Toxic
Ki [16]: < 0.1 µM

Compound: COC(=O)N1CCC(CN2CCC(CNC(=O)c3cccc4[nH]c(C(C)C)nc34)CC2)CC1
inhibition [18]: < 50%
inhibition [19]: < 50%
half-life [20]: 1.6 h
Activity [21]: Non-toxic
Cmax [22]: 464 ng/mL
AUC(0-t) [23]: 2280 ng·h/mL
Intrinsic activity [1]: 83%
Ki [2]: 100 µM
Activity [24]: 40%
Activity [8]: 0.23 mg/kg
half-life [25]: 12 h
inhibition [26]: < 50%
bioavailability [27]: 77%
Activity [28]: Dose-dependent effect
ED50 [28]: 0.15 mg/kg
inhibition [29]: < 50%
inhibition [30]: < 50%
Cmax [31]: 818 ng/mL
Papp [4]: 54 ×10⁻⁶ cm/s
pKb(app) [32]: 9.3
inhibition [33]: < 50%
inhibition [34]: < 50%
inhibition [35]: < 50%
half-life [5]: 1.43 h
inhibition [36]: < 50%
Activity [37]: Non-toxic
inhibition [38]: < 50%
AUC(0-t) [39]: 1240 ng·h/mL
Activity [40]: Active
Activity [15]: Non-toxic
half-life [41]: 3.5 h
bioavailability [42]: 63%

Compound: CC(=O)N1CCC(CN2CCC(CNC(=O)c3cccc4[nH]c(C(C)C)nc34)CC2)CC1
Intrinsic activity [1]: 87%
Ki [2]: 100 µM
EC50 [3]: 0.00158 µM
inhibition at 3 µM [17]: 22%
Papp [4]: 6 ×10⁻⁶ cm/s
half-life [5]: > 1.5 h
Ki [6]: 0.001 µM

Second part, led by results:

Intrinsic activity [1]: 64%
Ki [2]: 100 µM
EC50 [3]: 0.000794 µM
Papp [4]: 4 ×10⁻⁶ cm/s
half-life [5]: > 1.5 h
Ki [6]: 0.000794 µM
Compound: CC(C)c1nc2c(C(=O)NCC3CCN(CCN4CCN(S(C)(=O)=O)CC4)CC3)cccc2[nH]1

Intrinsic activity [1]: 72%
Ki [2]: 79.4 µM
EC50 [3]: 0.00158 µM
Papp [4]: 9 ×10⁻⁶ cm/s
half-life [5]: > 1.5 h
Ki [6]: 0.00158 µM
Compound: COC(=O)N1CCN(CCN2CCC(CNC(=O)c3cccc4[nH]c(C(C)C)nc34)CC2)CC1

Intrinsic activity [1]: 64%
Ki [2]: 50.1 µM
EC50 [3]: 0.000631 µM
Papp [4]: 2.1 ×10⁻⁶ cm/s
half-life [5]: > 1.5 h
Ki [6]: 0.000501 µM
Compound: CS(=O)(=O)N1CCN(CC(O)CN2CCC(CNC(=O)c3cccc4[nH]c(C5CC5)nc34)CC2)CC1 (configuration not stated)

Intrinsic activity [1]: 63%
Ki [2]: 100 µM
EC50 [3]: 0.001 µM
Papp [4]: 5 ×10⁻⁶ cm/s
half-life [5]: 1.47 h
Ki [6]: 0.000501 µM
Compound: CC(C)c1nc2c(C(=O)NCC3CCN(CC4CCN(S(C)(=O)=O)CC4)CC3)cccc2[nH]1
inhibition at 3 µM [17]: 8%

Intrinsic activity [1]: 61%
Ki [2]: 79.4 µM
EC50 [3]: 0.000631 µM
Papp [4]: 0.2 ×10⁻⁶ cm/s
half-life [5]: > 1.5 h
Ki [6]: 0.000501 µM
Compound: CC(C)c1nc2c(C(=O)NCC3CCN(CC(O)CN4CCN(S(C)(=O)=O)CC4)CC3)cccc2[nH]1 (configuration not stated)
inhibition at 3 µM [17]: 5%
